{
  "source": "the M2OR odorant receptor database",
  "data": [
    {"target": "T1, OR2M4 (Homo sapiens) (UniProt Q96R27)", "T1 sequence (whole entry)": "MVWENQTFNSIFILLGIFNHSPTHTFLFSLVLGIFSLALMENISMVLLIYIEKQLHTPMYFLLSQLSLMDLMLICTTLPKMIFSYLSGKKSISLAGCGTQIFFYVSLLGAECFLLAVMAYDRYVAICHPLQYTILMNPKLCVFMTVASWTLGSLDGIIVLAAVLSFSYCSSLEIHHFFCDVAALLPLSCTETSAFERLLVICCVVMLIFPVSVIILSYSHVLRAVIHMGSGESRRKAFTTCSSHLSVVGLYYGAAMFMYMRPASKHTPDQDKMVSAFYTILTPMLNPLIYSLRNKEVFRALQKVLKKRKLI", "conditions": "stereoisomer not certain", "summary_of_the_method": "(§1)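 Whether a receptor–molecule pair is responsive (active) rests on the original authors' judgment that its measured signal was statistically different from baseline. Pairs without that judgment are non-responsive (inactive). Sources used varied assay methods, commonly transient luciferase assays in mammalian cell lines.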", "values": [
      {"smiles": "CC(C)=CCCC(C)CC=O", "note": "(stereo not given)", "odorant receptor agonist call": "inactive"},
      {"smiles": "Cc1ccc(C(C)C)cc1O", "odorant receptor agonist call": "inactive"},
      {"smiles": "CCCCCC(=O)C(C)C(C)=O", "note": "(stereo not given)", "odorant receptor agonist call": "inactive"},
      {"smiles": "CCC(S)C(C)CO", "note": "(stereo not given)", "odorant receptor agonist call": "inactive"},
      {"smiles": "CC(C)(C)C1CCCCC1OCCCCO", "note": "(stereo not given)", "odorant receptor agonist call": "inactive"}
    ]},
    {"target": "T2, OR2M5 (Homo sapiens) (UniProt A3KFT3)", "T2 sequence (whole entry)": "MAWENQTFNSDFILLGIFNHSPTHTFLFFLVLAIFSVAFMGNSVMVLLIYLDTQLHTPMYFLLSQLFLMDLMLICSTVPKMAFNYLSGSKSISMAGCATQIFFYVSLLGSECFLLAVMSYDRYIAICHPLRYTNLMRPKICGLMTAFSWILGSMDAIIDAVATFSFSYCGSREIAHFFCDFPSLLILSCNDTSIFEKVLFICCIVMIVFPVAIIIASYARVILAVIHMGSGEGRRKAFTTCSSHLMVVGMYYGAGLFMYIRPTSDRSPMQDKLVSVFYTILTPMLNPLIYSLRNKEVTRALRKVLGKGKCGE", "conditions": "stereoisomer not certain", "summary_of_the_method": "as §1", "values": [
      {"smiles": "CC(CO)CS", "note": "(stereo not given)", "odorant receptor agonist call": "inactive"},
      {"smiles": "CCCCCCC=CCCC=O", "odorant receptor agonist call": "inactive"},
      {"smiles": "CCC1OC(C)=C(O)C1=O", "note": "(stereo not given)", "odorant receptor agonist call": "inactive"},
      {"smiles": "CC1=NC(C)C(C)S1", "note": "(stereo not given)", "odorant receptor agonist call": "inactive"},
      {"smiles": "Cc1cnc(C)c(C)n1", "odorant receptor agonist call": "inactive"},
      {"smiles": "CC1CCCCCCCCCCCCC(=O)C1", "note": "(stereo not given)", "odorant receptor agonist call": "inactive"},
      {"smiles": "CC(=O)c1c(C)c([N+](=O)[O-])c(C(C)(C)C)c([N+](=O)[O-])c1C", "odorant receptor agonist call": "inactive"},
      {"smiles": "CC1=C(O)C(=O)C(C)O1", "note": "(stereo not given)", "odorant receptor agonist call": "inactive"},
      {"smiles": "CCCCC(S)C(C)CO", "note": "(stereo not given)", "odorant receptor agonist call": "inactive"},
      {"smiles": "CCC1OC(=O)C(O)=C1C", "note": "(stereo not given)", "odorant receptor agonist call": "inactive"},
      {"smiles": "CCCC(S)CCOC(C)=O", "note": "(stereo not given)", "odorant receptor agonist call": "inactive"},
      {"smiles": "CCCCCC(S)C(C)CO", "note": "(stereo not given)", "odorant receptor agonist call": "inactive"},
      {"smiles": "CC1=C(O)C(=O)OC1C", "note": "(stereo not given)", "odorant receptor agonist call": "inactive"},
      {"smiles": "CCCCCC(=O)C(C)C(C)=O", "note": "(stereo not given)", "odorant receptor agonist call": "inactive"},
      {"smiles": "CCC(S)C(C)CO", "note": "(stereo not given)", "odorant receptor agonist call": "inactive"}
    ]}
  ]
}
